Measurements: ChEMBL document CHEMBL1134307, “trans-4-[4-(Methoxyphenyl)cyclohexyl]-1-arylpiperazines: a new class of potent and selective 5-HT(1A) receptor ligands as conformationally constrained analogues of 4-[3-(5-methoxy-1,2,3,4-tetrahydronaphthalen-1-yl)propyl]-1-arylpiperazines” (J Med Chem, 2001)

Assays:
[1] = target: T1, Adrenergic receptor alpha-1 (Rattus norvegicus, UniProt P15823+P23944+P43140); test: Binding affinity towards alpha-1 adrenergic receptor in rat cortical membranes; format: cell membranes
T1 sequence (P15823 whole entry): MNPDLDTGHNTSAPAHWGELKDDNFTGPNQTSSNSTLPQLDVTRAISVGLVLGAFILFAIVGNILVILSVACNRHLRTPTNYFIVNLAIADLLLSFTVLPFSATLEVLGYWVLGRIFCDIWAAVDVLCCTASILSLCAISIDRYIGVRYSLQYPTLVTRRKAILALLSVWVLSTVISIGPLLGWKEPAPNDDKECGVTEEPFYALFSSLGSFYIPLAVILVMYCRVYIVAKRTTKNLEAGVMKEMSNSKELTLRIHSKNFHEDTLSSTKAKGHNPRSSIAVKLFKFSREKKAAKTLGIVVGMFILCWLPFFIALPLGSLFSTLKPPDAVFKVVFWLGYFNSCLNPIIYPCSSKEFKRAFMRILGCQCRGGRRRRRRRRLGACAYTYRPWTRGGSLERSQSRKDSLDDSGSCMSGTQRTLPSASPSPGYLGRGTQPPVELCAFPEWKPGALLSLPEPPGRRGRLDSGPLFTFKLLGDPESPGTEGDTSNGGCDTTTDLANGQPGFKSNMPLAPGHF
T1 sequence (P23944 whole entry): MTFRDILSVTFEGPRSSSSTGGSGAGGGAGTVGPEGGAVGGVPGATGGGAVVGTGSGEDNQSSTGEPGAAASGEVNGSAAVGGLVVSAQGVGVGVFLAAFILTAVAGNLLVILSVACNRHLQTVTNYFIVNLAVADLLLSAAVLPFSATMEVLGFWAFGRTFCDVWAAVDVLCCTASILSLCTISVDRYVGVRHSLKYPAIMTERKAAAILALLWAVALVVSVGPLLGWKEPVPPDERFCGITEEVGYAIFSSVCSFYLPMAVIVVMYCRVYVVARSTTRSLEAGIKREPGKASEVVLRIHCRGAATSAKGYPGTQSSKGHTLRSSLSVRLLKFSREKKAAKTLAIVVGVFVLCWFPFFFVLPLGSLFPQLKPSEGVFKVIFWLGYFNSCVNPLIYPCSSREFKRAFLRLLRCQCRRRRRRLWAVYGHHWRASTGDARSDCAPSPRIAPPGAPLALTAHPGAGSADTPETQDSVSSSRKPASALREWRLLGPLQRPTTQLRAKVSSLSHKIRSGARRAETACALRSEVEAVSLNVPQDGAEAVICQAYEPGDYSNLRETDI
T1 sequence (P43140 whole entry): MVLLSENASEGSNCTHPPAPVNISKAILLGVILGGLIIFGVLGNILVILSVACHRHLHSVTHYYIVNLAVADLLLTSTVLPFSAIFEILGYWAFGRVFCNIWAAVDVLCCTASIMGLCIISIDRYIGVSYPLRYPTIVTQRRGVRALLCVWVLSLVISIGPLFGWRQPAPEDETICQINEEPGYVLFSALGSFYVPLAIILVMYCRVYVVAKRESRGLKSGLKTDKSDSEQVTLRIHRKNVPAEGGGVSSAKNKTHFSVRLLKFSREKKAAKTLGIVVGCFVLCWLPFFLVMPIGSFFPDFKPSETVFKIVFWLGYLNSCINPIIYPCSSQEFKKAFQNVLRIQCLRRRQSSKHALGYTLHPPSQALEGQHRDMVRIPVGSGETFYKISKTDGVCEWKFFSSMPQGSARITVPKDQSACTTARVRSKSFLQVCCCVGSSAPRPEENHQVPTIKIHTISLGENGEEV

[2] = target: D(2) dopamine receptor (Rattus norvegicus, UniProt P61169); test: Binding affinity towards dopamine receptor D2 in rat striatal membranes; format: cell membranes, Striatum, Membrane
Sequence of D(2) dopamine receptor (P61169 whole entry): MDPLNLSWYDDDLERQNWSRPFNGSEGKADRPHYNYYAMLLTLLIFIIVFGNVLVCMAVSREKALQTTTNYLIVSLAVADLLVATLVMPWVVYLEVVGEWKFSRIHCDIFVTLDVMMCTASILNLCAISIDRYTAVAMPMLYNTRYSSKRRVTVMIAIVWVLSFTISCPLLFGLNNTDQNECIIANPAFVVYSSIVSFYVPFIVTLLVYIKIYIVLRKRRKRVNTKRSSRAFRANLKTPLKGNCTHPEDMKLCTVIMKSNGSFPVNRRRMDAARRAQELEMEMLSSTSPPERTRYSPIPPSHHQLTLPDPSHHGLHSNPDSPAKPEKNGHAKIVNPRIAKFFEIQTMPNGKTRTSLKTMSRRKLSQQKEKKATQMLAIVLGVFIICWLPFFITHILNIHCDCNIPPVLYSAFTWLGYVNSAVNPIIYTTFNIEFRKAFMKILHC

[3] = target: T2, 5-hydroxytryptamine receptor 1A (Rattus norvegicus, UniProt P19327); test: Binding was determined on 5-hydroxytryptamine 1A receptor in rat hippocampal membranes; format: cell membranes, Hippocampus
T2 sequence (P19327 whole entry): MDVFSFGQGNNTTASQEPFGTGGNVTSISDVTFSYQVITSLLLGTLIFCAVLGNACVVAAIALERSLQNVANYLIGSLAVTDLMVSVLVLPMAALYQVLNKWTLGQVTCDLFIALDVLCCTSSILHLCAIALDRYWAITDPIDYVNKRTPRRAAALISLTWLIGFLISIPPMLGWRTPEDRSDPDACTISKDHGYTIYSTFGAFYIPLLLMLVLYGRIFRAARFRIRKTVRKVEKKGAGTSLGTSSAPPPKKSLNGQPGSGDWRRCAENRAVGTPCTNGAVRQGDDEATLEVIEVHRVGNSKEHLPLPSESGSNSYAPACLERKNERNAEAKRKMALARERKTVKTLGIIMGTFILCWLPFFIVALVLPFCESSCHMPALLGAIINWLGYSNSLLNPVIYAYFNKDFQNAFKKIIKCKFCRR
Summary of the method: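 Hippocampus from male Wistar Hannover rats, homogenized in 50 mM Tris pH 7.6, washed, and preincubated 10 min at 37 °C. Ki given as mean ± SEM.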

[4] = target: T3, 5-hydroxytryptamine receptor 1A (Homo sapiens) (UniProt P08908); test: Maximal stimulation was expressed as percentage of the maximal 5-HT response in the [35S]GTP-gamma-S, binding assay on 5-hydroxytryptamine 1A receptor; format: functional
T3 sequence (whole entry): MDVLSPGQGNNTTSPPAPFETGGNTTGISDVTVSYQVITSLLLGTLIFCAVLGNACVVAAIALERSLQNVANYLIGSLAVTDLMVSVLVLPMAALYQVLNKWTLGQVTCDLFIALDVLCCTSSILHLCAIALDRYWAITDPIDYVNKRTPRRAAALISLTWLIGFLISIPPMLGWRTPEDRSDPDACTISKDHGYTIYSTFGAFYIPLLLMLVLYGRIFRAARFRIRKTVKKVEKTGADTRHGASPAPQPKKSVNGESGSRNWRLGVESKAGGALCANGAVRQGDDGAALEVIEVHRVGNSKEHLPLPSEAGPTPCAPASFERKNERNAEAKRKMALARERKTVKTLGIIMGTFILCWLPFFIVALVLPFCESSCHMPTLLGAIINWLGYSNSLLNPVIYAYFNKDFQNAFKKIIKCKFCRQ
Summary of the method: (§1)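 Membranes of HeLa cells expressing human 5-HT1A, in 20 mM HEPES, 3 mM MgCl2, 120 mM NaCl pH 7.4. Preincubated 20 min at 30 °C with 30 µM GDP and drug (0.1 nM–100 µM) or 5-HT as reference curve. [35S]GTPγS (200–250 pM) then added for 30 min at 30 °C. Nonspecific binding with 10 µM GTPγS. Curves fitted by ALLFIT to give Emax and pD2 (−log EC50).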

[5] = target: T3, 5-hydroxytryptamine receptor 1A (Homo sapiens); test: Potency (pD2) for the stimulation of [35S]GTP-gamma-S, binding on 5-hydroxytryptamine 1A receptor; format: functional; summary of the method: as §1
[6] = Selectivity expressed as a ratio of affinity against Alpha 1A-Adrenoceptor to that of 5-HT1A receptor
[7] = Selectivity expressed as a ratio of affinity against Alpha 1b-Adrenoceptor to that of 5-HT1A receptor
[8] = Selectivity expressed as a ratio of affinity against Alpha 1d-Adrenoceptor to that of 5-HT1A receptor
[9] = target: T4, 5-hydroxytryptamine receptor 1A (Rattus norvegicus) (UniProt P19327); test: Agonistic activity (induction of forepaw treading in rats)on postsynaptic 5-hydroxytryptamine 1A receptor while iv administration; format: functional, organism-based
T4 sequence (whole entry): T2 sequence (P19327 whole entry)
Summary of the method: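 Male Sprague Dawley rats (175–200 g), iv injection; vehicle DMF 20% v/v plus Tween 80 10% v/v in water, or water for the reference agonist. Rats placed singly 10–15 min beforehand, 4–8 per dose. A blind observer scored fore-paw treading in 30 s sessions every 3 min from 3 to 15 min.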

SMILES	Ki [1]	Ki [2]	Ki [3]	further results
COc1cccc(C2=CCC(N3CCN(c4ccccc4)CC3)CC2)c1 (stereo unspecified)	5160 nM	2190 nM		
COc1cccc(C2CCC(NCCOc3ccccn3)CC2)c1 (cis isomer)		783 nM	373 nM	
COc1cccc(C2CCC(N3CCN(c4ccccc4OC)CC3)CC2)c1 (stereo in doubt; cis)	1050 nM	668 nM	79.6 nM	
COc1cccc(C2CCC(NCCOc3ccccn3)CC2)c1 (stereo in doubt)				Emax [4]: 82%; pD2 [5]: 7.46; Selectivity [6]: 53; Selectivity [7]: 88; Selectivity [8]: 37
COc1cccc(C2CCC(N3CCN(c4cccc5ccccc45)CC3)CC2)c1 (stereo in doubt)	5540 nM	1310 nM	74 nM	
COc1cccc(C2=CCC(N3CCN(c4cccc5ccccc45)CC3)CC2)c1 (stereo unspecified)	986 nM	327 nM	15 nM	
COc1cccc(C2CCC(N3CCN(c4ccccc4OC)CC3)CC2)c1 (stereo in doubt; trans)				Emax [4]: 26.5%; pD2 [5]: 9.91; Selectivity [6]: 24; Selectivity [7]: 206; Selectivity [8]: 21
COc1ccc2c(c1)CCC(CNCCOc1ccccn1)C2 (stereo unspecified)	> 850 nM	> 850 nM	59 nM	
CCCN(CCC)C1CCc2cccc(O)c2C1 (stereo unspecified)				Emax [4]: 100%
COc1cccc(C2=CCC(N3CCN(c4ccccn4)CC3)CC2)c1 (stereo unspecified)	512 nM	1220 nM	536 nM	
COc1cccc(C2CCC(N3CCN(c4ccccc4)CC3)CC2)c1 (stereo in doubt; trans)	730 nM	910 nM	0.026 nM	
COc1ccccc1C1CCC(N2CCN(c3ccccn3)CC2)CC1 (stereo in doubt; cis)	712 nM	2120 nM	480 nM	
COc1ccc2c(c1)CC(CCN1CCN(c3ccccn3)CC1)CC2 (stereo unspecified)	117 nM	1730 nM	0.16 nM	
COc1cccc(C2CCC(N3CCN(c4cccc5ccccc45)CC3)CC2)c1 (trans isomer)	470 nM	70 nM	0.22 nM	
COc1cccc(C2CCC(N3CCN(c4ccccn4)CC3)CC2)c1 (trans isomer)				Emax [4]: 95.9%; ED50 [9]: 0.721 µg/kg; pD2 [5]: 9.28; Selectivity [6]: 165; Selectivity [7]: 265; Selectivity [8]: 590
COc1cccc(CCCCN2CCN(c3ccccn3)CC2)c1	467 nM	750 nM	23 nM	
COc1cccc(C2CCC(N3CCN(c4ccccn4)CC3)CC2)c1 (cis isomer)	783 nM	> 850 nM	815 nM	
COc1ccc2c(c1)CCC(CN1CCN(c3ccccn3)CC1)C2 (stereo unspecified)	585 nM	> 850 nM	676 nM	
COc1cccc(C2CCC(N3CCN(c4ccccc4)CC3)CC2)c1 (stereo in doubt; cis)	2250 nM	2380 nM	183 nM	
COc1ccc(C2CCC(N3CCN(c4ccccn4)CC3)CC2)cc1 (trans isomer)	847 nM	792 nM	0.046 nM	
COc1cccc(C2=CCC(N3CCN(c4ccccc4OC)CC3)CC2)c1 (stereo unspecified)	408 nM	2930 nM	7.1 nM	
COc1ccc(C2CCC(N3CCN(c4ccccn4)CC3)CC2)cc1 (stereo in doubt)	786 nM	787 nM	94 nM	
COc1cccc2c1CCC/C2=C\CCNCCOc1ccccn1	> 850 nM	> 850 nM	0.71 nM	
COc1ccccc1C1CCC(N2CCN(c3ccccn3)CC2)CC1 (stereo in doubt; trans)	303 nM	243 nM	0.2 nM	
COc1cccc(CCCCNCCOc2ccccn2)c1	733 nM	> 850 nM	39 nM	
COc1cccc2c1CCC/C2=C\CCN1CCN(c2ccccn2)CC1	60 nM	125 nM	0.31 nM	
